For 23 compounds, IC50 results are on record in PubChem BioAssay AID623964 (The Scripps Research Institute Molecular Screening Center, 2012).

For orientation: IC50 means the concentration that inhibits the measured activity by half.

Active and inactive are the calls of the source.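 How the source made its calls: active means compounds slowing the HCV NS3-NS4A protease by half at 50 µM or lower, per IC50; inactive means the rest.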

The assay has as its target Hepatitis C virus NS3-NS4A protease (single-chain scNS3-4A). The assay is described as follows: inhibitors of HCV NS3-NS4A protease, late-stage follow-up, selectivity assay for HCV NS3 helicase inhibitor project, biochemical, FRET peptide fluorescence, powder samples (AID 623964). The note with it: scNS3-4A protease, FRET peptide cleavage fluorescence. Put shortly:
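System: single-chain HCV NS3-NS4A protease (scNS3-4A); Input: 10 nM scNS3-4A protease enzyme; Reagent: quenched FRET peptide substrate, 5-FAM donor with QXL 520 quencher; Detection: 5-FAM fluorescence recovery; Evaluation: IC50 from Hill-equation fit of initial velocities; Benchmarks: DMSO-only reference velocity.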
Regarding `COC(=O)c1ccc(C(=O)Nc2ccc(-c3nc4ccc(-c5nc6ccc(C)c(S(=O)(=O)O)c6s5)cc4s3)cc2)cc1`, the IC50 is > 100 µM (inactive).
To `Cc1ccc2nc(-c3ccc4nc(-c5ccc(NC(=O)c6cc(C(F)(F)F)ccc6F)cc5)sc4c3)sc2c1S(=O)(=O)O` belongs “inactive”.
To `COc1ccc(NC(=O)Nc2ccc(-c3nc4ccc(-c5nc6ccc(C)c(S(=O)(=O)O)c6s5)cc4s3)cc2)cc1` belongs > 100 µM (inactive).
As for `Cc1ccc2nc(-c3ccc4nc(-c5ccc(NC(=O)c6ccc(N)cc6)cc5)sc4c3)sc2c1S(=O)(=O)O`, the figure is 39 µM; as for `Cc1ccc2nc(-c3ccc(NC(=O)c4ccc(NC(=O)Nc5ccccc5)cc4)cc3)sc2c1S(=O)(=O)O`, > 100 µM (inactive); as for `Cc1ccc2nc(-c3ccc4nc(-c5ccc(NC(=O)c6ccc(F)cc6)cc5)sc4c3)sc2c1S(=O)(=O)O`, “inactive”.
Regarding `Cc1cc(C(O)(c2ccc(Nc3ccccc3)cc2)c2ccc(Nc3ccc(S(=O)(=O)O)cc3)cc2)ccc1N` (stereo not drawn), the IC50 entry is “inactive”.
To `CN1CCN(Cc2cc(CN3CCN(C)CC3)c(O)c(=O)c(CN3CCN(C)CC3)c2)CC1` belongs > 100 µM (inactive).
As for `CCOc1ccc2c(NNC(=O)c3cnccn3)c3c(nc2c1)CCCC3`, the figure is > 100 µM (inactive); as for `O=C(CCCCCCC(=O)Nc1ccc(-c2nc3ccccc3[nH]2)cc1)Nc1ccc(-c2nc3ccccc3[nH]2)cc1`, 47 µM; as for `Cc1ccc2nc(-c3ccc4nc(-c5ccc(NC(=O)c6cccc(Cl)c6)cc5)sc4c3)sc2c1S(=O)(=O)O`, > 100 µM (inactive).
As for `Cc1ccc2nc(-c3ccc4nc(-c5ccc(NC(=O)c6cc(C(F)(F)F)cc(C(F)(F)F)c6)cc5)sc4c3)sc2c1S(=O)(=O)O`, the figure is 23 µM.
In the case of `Cc1ccc2nc(-c3ccc4nc(-c5ccc(NC(=O)c6ccc(C(F)(F)F)cc6)cc5)sc4c3)sc2c1S(=O)(=O)O`, the IC50 is 5 µM.
As for `Cc1ccc2nc(-c3ccc4nc(-c5ccc(NC(=O)c6ccc7ccccc7c6)cc5)sc4c3)sc2c1S(=O)(=O)O`, the figure is > 100 µM (inactive); as for `COc1cccc2c(=O)c3cc(Cl)cc(C(=O)Nc4cc(Cl)ccn4)c3[nH]c12`, “inactive”; as for `Cc1ccc2nc(-c3ccc4nc(-c5ccc(NC(=O)c6ccc(C(C)(C)C)cc6)cc5)sc4c3)sc2c1S(=O)(=O)O`, “inactive”.
Turning to `Cc1ccc2nc(-c3ccc4nc(-c5ccc(NC(=O)Nc6ccccc6)cc5)sc4c3)sc2c1S(=O)(=O)O`, the IC50 was > 100 µM (inactive).
Consider `Cc1ccc2nc(-c3ccc4nc(-c5ccc(NC(=O)c6ccc7nc(-c8ccc(N)cc8)sc7c6)cc5)sc4c3)sc2c1S(=O)(=O)O`, for which the 50% inhibitory concentration (IC50) is 7 µM.
To `Cc1ccc2nc(-c3ccc4nc(-c5ccc6nc(-c7ccc8nc(-c9ccc(N)cc9)sc8c7)sc6c5)sc4c3)sc2c1S(=O)(=O)O` belongs 2 µM; to `COc1ccc(C(=O)Nc2ccc(-c3nc4ccc(-c5nc6ccc(C)c(S(=O)(=O)O)c6s5)cc4s3)cc2)cc1`, “inactive”.
On to `Cc1ccc2nc(-c3ccc4nc(-c5ccc(NC(=O)c6ccc(Br)cc6)cc5)sc4c3)sc2c1S(=O)(=O)O`, for which the IC50 was 6 µM.
As for `Cc1ccc2nc(-c3ccc4nc(-c5ccc(NC(=O)Nc6ccc(Cl)cc6)cc5)sc4c3)sc2c1S(=O)(=O)O`, the figure is 13 µM; as for `Cc1ccc2nc(-c3ccc4nc(-c5ccc(NC(=O)c6ccc(Cl)c(Cl)c6)cc5)sc4c3)sc2c1S(=O)(=O)O`, 13 µM.
